From ChEMBL document CHEMBL1687872, “Synthesis, molecular docking and binding studies of selective serotonin transporter inhibitors” (Eur J Med Chem, 2011)

Tests used:
[1] = Displacement of [3H]-Nisoxetine from NET in rabbit cortical membrane; format: cell membranes, Oryctolagus cuniculus
Oryctolagus cuniculus [2] = species on record: Oryctolagus cuniculus; experiment: Ratio of Ki for DAT in rabbit striatal membrane to Ki for SERT in rabbit cortical membrane; format: cell membranes
Summary of the method: (§1)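 Ratio of the radioligand-binding Ki values from rabbit membranes: DAT ([3H]WIN 35,428, striatum) or NET ([3H]nisoxetine, cortex) Ki divided by SERT ([3H]paroxetine, cortex) Ki.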

[3] = Displacement of [3H]-WIN 35,428 from DAT in rabbit striatal membrane; format: cell membranes, Oryctolagus cuniculus, Striatum
Summary of the method: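 Rabbit striatal membranes (0.2 mg protein) in 50 mM Tris-HCl pH 7.4, 120 mM NaCl, 5 mM KCl with 0.5–2 nM [3H]WIN 35,428 (Kd 6.1 nM), 2 h at 4 °C; dopamine defines nonspecific binding; filtration over polyethylenimine-soaked GF/C filters, scintillation counting; ≥7 concentrations; Ki via Cheng-Prusoff, mean ± s.e.m. of three experiments in duplicate.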

[4] = Displacement of [3H]-paroxetine from SERT in rabbit cortical membrane; format: cell membranes, Oryctolagus cuniculus
Summary of the method: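 Competition against [3H]paroxetine (Kd 56.00 pM) on rabbit frontal cortex membranes, in duplicate, at least seven test concentrations from ethanol stocks diluted in Tris-HCl saline buffer; filtration and scintillation counting; Ki calculated by Cheng-Prusoff, mean ± s.e.m. of three independent experiments.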

Oryctolagus cuniculus [5] = species on record: Oryctolagus cuniculus; experiment: Ratio of Ki for NET in rabbit cortical membrane to Ki for SERT in rabbit cortical membrane; format: cell membranes; summary of the method: as §1

Structure (SMILES) | Ki [1] [nM] | Ratio Ki (Oryctolagus cuniculus [2]) | Ki [3] [nM] | Ki [4] [nM] | Ratio Ki (Oryctolagus cuniculus [5])
Fc1ccc(CO/N=C2/CNCCC2c2ccc(C(F)(F)F)cc2)cc1 (configuration not stated) | 9300 | > 1000 | > 100000 | 96.8 | 96
Fc1ccc(CO/N=C2/CNCCC2c2ccc(F)cc2)cc1 (racemic) | 13400 | 329 | 9460 | 28.7 | 466
Fc1ccc(CO/N=C2\CNCCC2c2ccc(F)cc2)cc1 (racemic) |  | 10 | 3190 | 306 | 
Fc1ccc(C2CCNC/C2=N/OCc2ccc(C(F)(F)F)cc2)cc1 (racemic) | 19500 | > 1000 | > 100000 | 98.4 | 198
Fc1ccc(C2CCNC/C2=N\OCc2ccc(C(F)(F)F)cc2)cc1 (racemic) |  | 45 | 6200 | 139 | 
Fc1ccc(C2CCNC/C2=N/OCc2ccccc2Cl)cc1 (racemic) | 11200 | 571 | 12900 | 22.6 | 496
Fc1ccc(C2CCNC/C2=N\OCc2ccccc2Cl)cc1 (racemic) |  | 47 | 3800 | 81.1 | 
Fc1ccc(CO/N=C2\CNCCC2c2ccc(C(F)(F)F)cc2)cc1 (racemic) |  | 7 | 2800 | 396 | 
FC(F)(F)c1ccc(C2CCNC/C2=N/OCc2ccccc2Cl)cc1 (racemic) | 10000 | > 9000 | > 100000 | 10.3 | 972
FC(F)(F)c1ccc(C2CCNC/C2=N\OCc2ccccc2Cl)cc1 (racemic) |  | 43 | 4200 | 96.6 | 
CNCCC(Oc1ccccc1OC)c1ccccc1 (configuration not stated) [NISOXETINE] | 3.5 |  |  |  | 
Fc1ccc([C@@H]2CCNC[C@H]2COc2ccc3c(c2)OCO3)cc1 [PAROXETINE] | 80 | 2480 | 769 | 0.31 | 258
CNCC[C@@H](Oc1ccc(C(F)(F)F)cc1)c1ccccc1 [R-FLUOXETINE] | 609 | 670 | 4000 | 5.8 | 105
Fc1ccc(C(OCCN2CCN(CCCc3ccccc3)CC2)c2ccc(F)cc2)cc1 [VANOXERINE] |  |  | 1.5 |  | 
